In publication PMC6594083 (Diabetes, Obesity & Metabolism, 2019):
“And” between values parts separate entries of the source, which are not always exact repeats. Equal entries are not always repeated. Where two headings read alike, the source gives them in different places.

Tests used:
Type in all cases: in vivo, human (Japanese patients)
[1] = tested on: Japanese patients with type 1 diabetes mellitus; assay: Safety: serum ketone levels; details: for Blood ketone body in patient with AE blood ketone body increased: person; for Mean (SD) change in total serum ketones: baseline until end of treatment
Outline: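 Total serum ketones, acetoacetic acid and 3-hydroxybutyric acid were measured at screening, predose on treatment days 1 (baseline), 2, 3, 14 and 15, and in the post-treatment period. Ketone increases were reported as adverse events.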

[2] = Pharmacokinetics of ipragliflozin; details: human, plasma, oral, AUC24h, day 14, mean ± SD
Outline: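 Patients were hospitalized days −2 to 3 and days 13 to 15. […] The analysis set was patients dosed with at least one drug-concentration sample.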

[3] = tested on: Japanese patients with type 1 diabetes mellitus; assay: Concomitant insulin daily dose; details: day 14
Outline: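 Japanese type 1 diabetes patients on insulin; randomized, double-blind, placebo-controlled. Insulin was adjusted by usual clinical practice on physician instruction, with a cut considered if self-monitored glucose fell below 80 mg/dL. Basal, bolus and total daily units recorded; change from baseline to day 14.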

[4] = tested on: Japanese patients with type 1 diabetes mellitus; details: Day 15; for Glycoalbumin, AMD (95% CI): adjusted mean difference to placebo; for Body weight, mean change from baseline / Glycoalbumin, mean change from baseline: mean ± SD
Outline: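 Glycoalbumin and body weight were taken as change from baseline to day 15. Differences from placebo came from an analysis of covariance with baseline as covariate, with 95% CI. Analysed in patients with day-14 pharmacodynamic data.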

[5] = tested on: Japanese patients with type 1 diabetes mellitus; assay: Safety: treatment-emergent adverse events incl. hypoglycaemia
Outline: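 Self-monitored blood glucose was checked four times daily, before each meal and at bedtime. A value ≤70 mg/dL (≤3.89 mmol/L) was recorded as a hypoglycaemia adverse event. Adverse events were coded by MedDRA version 18.0 in all dosed patients.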

SMILES: OC[C@H]1O[C@@H](c2ccc(F)c(Cc3cc4ccccc4s3)c2)[C@H](O)[C@@H](O)[C@@H]1O [ipragliflozin]
- Blood ketone body in patient with AE blood ketone body increased ([1]; 25 mg group, day 15, 24 hours postdose): 991 µmol/L
- Mean (SD) change in total serum ketones ([1]; 25 mg/day): 173.38 (267.48) μmol/L
- Blood ketone body in patient with AE blood ketone body increased ([1]; 50 mg group, day 15, 24 hours postdose): 968 µmol/L
- Mean (SD) change in total serum ketones ([1]; 50 mg/day): 357.07 (294.41) μmol/L
- Blood ketone body in patient with AE blood ketone body increased ([1]; 100 mg group, day 2, predose): 1200 µmol/L
- Blood ketone body in patient with AE blood ketone body increased ([1]; 100 mg group, day 15, 24 hours postdose): 1770 µmol/L
- Mean (SD) change in total serum ketones ([1]; 100 mg/day): 233.18 (387.35) μmol/L
- AUC(0-t) ([2]; 25 mg/day, 25 mg/day): 2510 ± 495 ng·h/mL
- AUC(0-t) ([2]; 50 mg/day, 50 mg/day): 5790 ± 1130 ng·h/mL
- Total daily insulin dose, % change from baseline (SD) ([3]; 25 mg/day): −14.77 ± 14.04%
- Total daily insulin dose, % change from baseline (SD) ([3]; 50 mg/day): −18.40 ± 12.49%
- Total daily insulin dose, % change from baseline (SD) ([3]; 100 mg/day): −19.25 ± 16.77%
- Glycoalbumin, AMD (95% CI) ([4]; 25 mg/day): −2.17% and −2.17 (−3.84, −0.51) %
- Body weight, mean change from baseline ([4]; 25 mg/day): -0.83 ± 0.48 kg
- Glycoalbumin, mean change from baseline ([4]; 25 mg/day): −2.67 ± 2.30%
- Glycoalbumin, AMD (95% CI) ([4]; 50 mg/day): −2.03% and −2.03 (−3.58, −0.48) %
- Body weight, mean change from baseline ([4]; 50 mg/day): -1.18 ± 1.06 kg
- Glycoalbumin, mean change from baseline ([4]; 50 mg/day): −2.53 ± 1.52%
- Body weight, mean change from baseline ([4]; 100 mg/day): -0.94 ± 0.89 kg
- Glycoalbumin, mean change from baseline ([4]; 100 mg/day): −2.95 ± 2.24%
- Hypoglycaemia, Asymptomatic ([5]; 25 mg/day (n = 10)): 10 (100.0) patients (%)
- Hypoglycaemia, Asymptomatic, number of events ([5]; 25 mg/day (n = 10)): 44 events
- Hypoglycaemia, Documented symptomatic ([5]; 25 mg/day (n = 10)): 8 (80.0) patients (%)
- Hypoglycaemia, Documented symptomatic, number of events ([5]; 25 mg/day (n = 10)): 58 events
- Hypoglycaemia, Drug‐related ([5]; 25 mg/day (n = 10)): 10 (100.0) patients (%)
- Hypoglycaemia, Drug‐related, number of events ([5]; 25 mg/day (n = 10)): 83 events
- Hypoglycaemia, Major ([5]; 25 mg/day (n = 10)): 0 patients (%)
- Hypoglycaemia, Mild, number of events ([5]; 25 mg/day (n = 10)): 102 events
- Hypoglycaemia, Moderate ([5]; 25 mg/day (n = 10)): 1 (10.0) patients (%)
- Hypoglycaemia, Moderate, number of events ([5]; 25 mg/day (n = 10)): 1 events
- Hypoglycaemia, Probable symptomatic ([5]; 25 mg/day (n = 10)): 0 patients (%)
- Hypoglycaemia, Relative ([5]; 25 mg/day (n = 10)): 1 (10.0) patients (%)
- Hypoglycaemia, Relative, number of events ([5]; 25 mg/day (n = 10)): 1 events
- Hypoglycaemia, Serious ([5]; 25 mg/day (n = 10)): 0 patients (%)
- Hypoglycaemia, Severe ([5]; 25 mg/day (n = 10)): 0 patients (%)
- TEAE Beta 2 microglobulin increased ([5]; 25 mg/day (n = 10)): 1 (10.0) patients (%)
- TEAE Blood bilirubin increased ([5]; 25 mg/day (n = 10)): 1 (10.0) patients (%)
- TEAE Blood ketone body increased ([5]; 25 mg/day (n = 10)): 1 (10.0) patients (%)
- TEAE Constipation ([5]; 25 mg/day (n = 10)): 0 patients (%)
- TEAE Decreased appetite ([5]; 25 mg/day (n = 10)): 0 patients (%)
- TEAE Gastroenteritis ([5]; 25 mg/day (n = 10)): 1 (10.0) patients (%)
- TEAE Headache ([5]; 25 mg/day (n = 10)): 0 patients (%)
- TEAE Hemorrhoidal hemorrhage ([5]; 25 mg/day (n = 10)): 0 patients (%)
- TEAE Hyperglycaemia ([5]; 25 mg/day (n = 10)): 0 patients (%)
- TEAE Hypoglycaemia ([5]; 25 mg/day (n = 10)): 10 (100.0) patients (%)
- TEAE Hypoglycaemia, number of events ([5]; 25 mg/day (n = 10)): 103 events
- TEAE Nasopharyngitis ([5]; 25 mg/day (n = 10)): 1 (10.0) patients (%)
- TEAE Overall ([5]; 25 mg/day (n = 10)): 10 (100.0) patients (%)
- TEAE Papule ([5]; 25 mg/day (n = 10)): 0 patients (%)
- TEAE Pollakiuria ([5]; 25 mg/day (n = 10)): 0 patients (%)
- TEAE Pyrexia ([5]; 25 mg/day (n = 10)): 0 patients (%)
- TEAE Upper respiratory tract infection ([5]; 25 mg/day (n = 10)): 0 patients (%)
- TEAE Urine ketone body present ([5]; 25 mg/day (n = 10)): 0 patients (%)
- TEAE Vomiting ([5]; 25 mg/day (n = 10)): 0 patients (%)
- Hypoglycaemia, Asymptomatic ([5]; 50 mg/day (n = 12)): 9 (75.0) patients (%)
- Hypoglycaemia, Asymptomatic, number of events ([5]; 50 mg/day (n = 12)): 34 events
- Hypoglycaemia, Documented symptomatic ([5]; 50 mg/day (n = 12)): 11 (91.7) patients (%)
- Hypoglycaemia, Documented symptomatic, number of events ([5]; 50 mg/day (n = 12)): 96 events
- Hypoglycaemia, Drug‐related ([5]; 50 mg/day (n = 12)): 12 (100.0) patients (%)
- Hypoglycaemia, Drug‐related, number of events ([5]; 50 mg/day (n = 12)): 122 events
- Hypoglycaemia, Major ([5]; 50 mg/day (n = 12)): 0 patients (%)
